Results taken from ChEMBL document CHEMBL2346664, “Synthesis, characterization and in vitro anticancer evaluation of novel 1,2,4-triazolin-3-one derivatives” (2013).

Assays:
Type in all cases: functional
HCT-15 = assay: Growth inhibition of human HCT15 cells assessed as cell growth at 10 '-6 M after 48 hrs by sulforhodamine B assay; conditions: HCT-15, 48 h, read-out: Activity
MOLT-4 = assay: Growth inhibition of human MOLT4 cells assessed as cell growth at 10 '-6 M after 48 hrs by sulforhodamine B assay; conditions: MOLT-4, 48 h, read-out: Activity
HCT-116 [1] = assay: Growth inhibition of human HCT116 cells assessed as cell growth at 10 '-5 M after 48 hrs by sulforhodamine B assay; conditions: HCT-116, 48 h, read-out: Activity
IGROV-1 = assay: Growth inhibition of human IGROV1 cells assessed as cell growth at 10 '-4 M after 48 hrs by sulforhodamine B assay; conditions: IGROV-1, 48 h, read-out: Activity
SK-MEL-28 = assay: Growth inhibition of human SK-MEL-28 cells assessed as cell growth at 10 '-4 M after 48 hrs by sulforhodamine B assay; conditions: SK-MEL-28, 48 h, read-out: Activity
LOX IMVI = assay: Growth inhibition of human LOXIMVI cells assessed as cell growth at 10 '-5 M after 48 hrs by sulforhodamine B assay; conditions: read-out: Activity
T47D = assay: Growth inhibition of human T47D cells assessed as cell growth at 10 '-4 M after 48 hrs by sulforhodamine B assay; conditions: read-out: Activity
[2] = Growth inhibition of human EKVX cells assessed as cell growth at 10 '-5 M after 48 hrs by sulforhodamine B assay; conditions: read-out: Activity
HCT-116 [3] = assay: Growth inhibition of human HCT116 cells assessed as cell growth at 10 '-8 M after 48 hrs by sulforhodamine B assay; conditions: HCT-116, 48 h, read-out: Activity
U-251 = assay: Growth inhibition of human U251 cells assessed as cell growth at 10 '-4 M after 48 hrs by sulforhodamine B assay; conditions: U-251, 48 h, read-out: Activity
SK-MEL-5 [4] = assay: Growth inhibition of human SK-MEL-5 cells assessed as cell growth at 10 '-5 M after 48 hrs by sulforhodamine B assay; conditions: SK-MEL-5, 48 h, read-out: Activity
NCI-H322M = assay: Growth inhibition of human NCI-H322M cells assessed as growth inhibition at 10 uM after 48 hrs by sulforhodamine B assay; conditions: read-out: GI
RPMI-8226 = assay: Growth inhibition of human RPMI8226 cells assessed as cell growth at 10 '-6 M after 48 hrs by sulforhodamine B assay; conditions: RPMI-8226, 48 h, read-out: Activity
NCI-H522 [5] = assay: Growth inhibition of human NCI-H522 cells assessed as cell growth at 10 '-7 M after 48 hrs by sulforhodamine B assay; conditions: NCI-H522, 48 h, read-out: Activity
MCF7 = assay: Growth inhibition of human MCF7 cells assessed as cell growth at 10 '-8 M after 48 hrs by sulforhodamine B assay; conditions: MCF7, 48 h, read-out: Activity
SK-MEL-5 [6] = assay: Growth inhibition of human SK-MEL-5 cells after 48 hrs by sulforhodamine B assay; conditions: SK-MEL-5, 48 h
SK-MEL-2 = assay: Growth inhibition of human SK-MEL-2 cells assessed as cell growth at 10 '-7 M after 48 hrs by sulforhodamine B assay; conditions: SK-MEL-2, 48 h, read-out: Activity
MDA-MB-468 [7] = assay: Growth inhibition of human MDA-MB-468 cells assessed as cell growth at 10 '-4 M after 48 hrs by sulforhodamine B assay; conditions: MDA-MB-468, 48 h, read-out: Activity
OVCAR-4 = assay: Growth inhibition of human OVCAR4 cells after 48 hrs by sulforhodamine B assay; conditions: OVCAR-4, 48 h
Method in brief: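 NCI 60-cell-line five-dose screen over 0.01, 0.1, 1, 10 and 100 µM, with 48 h continuous exposure at 37 °C and 5% CO2 after 24 h pre-incubation (5,000–40,000 cells/well). Cells were TCA-fixed (10% final for adherent, 16% for suspension), stained with SRB and read at 515 nm. GI50 was solved from [(Ti−Tz)/(C−Tz)]×100 = 50 against time-zero plates.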

NCI-H522 [8] = assay: Growth inhibition of human NCI-H522 cells assessed as growth inhibition at 10 uM after 48 hrs by sulforhodamine B assay; conditions: NCI-H522, 48 h, read-out: GI
M14 = assay: Growth inhibition of human M14 cells assessed as cell growth at 10 '-7 M after 48 hrs by sulforhodamine B assay; conditions: M14, 48 h, read-out: Activity
MDA-MB-435 = assay: Growth inhibition of human MDA-MB-435 cells assessed as cell growth at 10 '-8 M after 48 hrs by sulforhodamine B assay; conditions: MDA-MB-435, 48 h, read-out: Activity
SN12C [9] = assay: Growth inhibition of human SN12C cells assessed as growth inhibition at 10 uM after 48 hrs by sulforhodamine B assay; conditions: read-out: GI
SNB-19 = assay: Growth inhibition of human SNB19 cells assessed as cell growth at 10 '-5 M after 48 hrs by sulforhodamine B assay; conditions: SNB-19, 48 h, read-out: Activity
HOP-92 = assay: Growth inhibition of human HOP92 cells assessed as cell growth at 10 '-4 M after 48 hrs by sulforhodamine B assay; conditions: HOP-92, 48 h, read-out: Activity
A498 = assay: Growth inhibition of human A498 cells assessed as cell growth at 10 '-5 M after 48 hrs by sulforhodamine B assay; conditions: A498, 48 h, read-out: Activity
Method in brief: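 Percent growth at each of the five concentrations of the 48 h continuous-exposure NCI SRB screen. Drug stocks were in DMSO at 400× the top final concentration and diluted in medium with gentamicin. Growth was calculated as [(Ti-Tz)/(C-Tz)]×100 when Ti ≥ Tz, or [(Ti-Tz)/Tz]×100 when Ti < Tz. Tz plates were fixed at drug addition; untreated wells served as control. Absorbance was read at 515 nm.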

MDA-MB-468 [10] = assay: Growth inhibition of human MDA-MB-468 cells after 48 hrs by sulforhodamine B assay; conditions: MDA-MB-468, 48 h
Method in brief: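 NCI 60-cell-line five-dose screen. Cells were plated at 5,000–40,000/well by doubling time and grown 24 h at 37 °C, 5% CO2. Time-zero plates were TCA-fixed. Drug from DMSO stock was tested at 0.01, 0.1, 1, 10 and 100 µM final for 48 h continuous exposure. Read-out was SRB at 515 nm. GI50 is the concentration giving 50% reduction in net protein increase versus untreated control.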

UACC-62 = assay: Growth inhibition of human UACC62 cells assessed as cell growth at 10 '-8 M after 48 hrs by sulforhodamine B assay; conditions: UACC-62, 48 h, read-out: Activity
SN12C [11] = assay: Growth inhibition of human SN12C cells assessed as cell growth at 10 '-4 M after 48 hrs by sulforhodamine B assay; conditions: read-out: Activity
[12] = read-out: LD50 (the source's name)

Cc1cc(=O)oc2cc(OCCn3c(C)nn(-c4ccc(Cl)cc4)c3=O)ccc12
growth at 1 µM (HCT-15): 80%
growth at 1 µM (MOLT-4): 100%
growth at 10 µM (HCT-116 [1]): 21%
growth at 100 µM (IGROV-1): 41%
growth at 100 µM (SK-MEL-28): 33%
growth at 10 µM (LOX IMVI): 39%
growth at 100 µM (T47D): 36%
growth at 10 µM [2]: 63%
growth at 0.01 µM (HCT-116 [3]): 101%
growth at 100 µM (U-251): -4%
growth at 10 µM (SK-MEL-5 [4]): 13%
inhibition of growth at 10 µM (NCI-H322M): 41.3%
growth at 1 µM (RPMI-8226): 95%
growth at 0.1 µM (NCI-H522 [5]): 96%
growth at 0.01 µM (MCF7): 98%
GI50 (SK-MEL-5 [6]): 8.48 µM
TGI (SK-MEL-5 [6]): > 1 µM
CC50 (SK-MEL-5 [6]; [12]): > 1 µM
growth at 0.1 µM (SK-MEL-2): 107%
growth at 100 µM (MDA-MB-468 [7]): -5%
GI50 (OVCAR-4): 2.68 µM
CC50 (OVCAR-4; [12]): > 1 µM
inhibition of growth at 10 µM (NCI-H522 [8]): 82.8%
growth at 0.1 µM (M14): 101%
growth at 0.01 µM (MDA-MB-435): 99%
inhibition of growth at 10 µM (SN12C [9]): 48.2%
growth at 10 µM (SNB-19): 39%
growth at 100 µM (HOP-92): 32%
growth at 10 µM (A498): 8%
GI50 (MDA-MB-468 [10]): 2.69 µM
TGI (MDA-MB-468 [10]): 5.76 µM
CC50 (MDA-MB-468 [10]; [12]): > 1 µM
growth at 0.01 µM (UACC-62): 97%
growth at 100 µM (SN12C [11]): 37%
